Measured values reported in ChEMBL document CHEMBL4028879, “Structure-Activity Relationship Studies of Pyrimido[5,4-b]indoles as Selective Toll-Like Receptor 4 Ligands” (J Med Chem, 2017).
Activity calls are given as the source filed them. The rule behind the calls is not given here.

Tests used:
[1] = biological target: T1, Toll-like receptor 4 (Mus musculus) (UniProt Q9QUK6); test: Agonist activity at TLR4 in C57BL/6 mouse BMDC assessed as induction of IL-6 release at 0.1 to 10 uM after 18 hrs by ELISA
T1 sequence (whole entry): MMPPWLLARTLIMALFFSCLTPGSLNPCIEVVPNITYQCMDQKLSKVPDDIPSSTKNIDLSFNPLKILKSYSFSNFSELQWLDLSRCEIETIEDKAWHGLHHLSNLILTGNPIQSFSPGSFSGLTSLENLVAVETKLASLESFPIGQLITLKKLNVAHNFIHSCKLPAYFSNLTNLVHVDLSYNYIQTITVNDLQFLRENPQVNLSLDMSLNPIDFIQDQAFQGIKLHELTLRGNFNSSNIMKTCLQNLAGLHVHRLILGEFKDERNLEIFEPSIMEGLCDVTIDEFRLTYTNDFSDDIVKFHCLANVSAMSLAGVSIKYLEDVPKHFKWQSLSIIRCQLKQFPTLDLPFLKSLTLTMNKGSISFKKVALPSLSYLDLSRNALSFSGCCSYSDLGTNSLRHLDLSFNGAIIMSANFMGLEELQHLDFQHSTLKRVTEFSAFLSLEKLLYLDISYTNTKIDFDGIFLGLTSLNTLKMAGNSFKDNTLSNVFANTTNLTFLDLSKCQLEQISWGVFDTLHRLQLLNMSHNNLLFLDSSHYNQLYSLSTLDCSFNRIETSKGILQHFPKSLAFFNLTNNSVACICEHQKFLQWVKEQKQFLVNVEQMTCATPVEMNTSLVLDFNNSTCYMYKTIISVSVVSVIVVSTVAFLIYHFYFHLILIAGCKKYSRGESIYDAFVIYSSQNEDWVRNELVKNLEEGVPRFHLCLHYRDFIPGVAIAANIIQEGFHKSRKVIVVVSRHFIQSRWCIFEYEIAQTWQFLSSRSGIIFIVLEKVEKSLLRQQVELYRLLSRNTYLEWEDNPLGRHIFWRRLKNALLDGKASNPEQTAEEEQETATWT
Method in brief: (§1)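 BMDC from C57BL/6 mice, 1 × 10⁵ cells/well in RPMI 1640 with 10% FBS and penicillin/streptomycin. Graded doses for 18 h at 37°C, 5% CO₂. IL-6 or CCL5 in supernatants measured by ELISA, detection limit 15 pg/mL. Positive control ultrapure LPS-EB 10 ng/mL. Significance by two-way ANOVA with Dunnett's post hoc test.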

Toll-like receptor 4 [2] = biological target: T2, Toll-like receptor 4 (Homo sapiens, UniProt O00206); test: Agonist activity at human TLR4 expressed in HEK293 blue cells assessed as induction of NF-kappaB activation-mediated SEAP production after 20 to 24 hrs by colorimetric assay; format: cell-based
T2 sequence (O00206 whole entry): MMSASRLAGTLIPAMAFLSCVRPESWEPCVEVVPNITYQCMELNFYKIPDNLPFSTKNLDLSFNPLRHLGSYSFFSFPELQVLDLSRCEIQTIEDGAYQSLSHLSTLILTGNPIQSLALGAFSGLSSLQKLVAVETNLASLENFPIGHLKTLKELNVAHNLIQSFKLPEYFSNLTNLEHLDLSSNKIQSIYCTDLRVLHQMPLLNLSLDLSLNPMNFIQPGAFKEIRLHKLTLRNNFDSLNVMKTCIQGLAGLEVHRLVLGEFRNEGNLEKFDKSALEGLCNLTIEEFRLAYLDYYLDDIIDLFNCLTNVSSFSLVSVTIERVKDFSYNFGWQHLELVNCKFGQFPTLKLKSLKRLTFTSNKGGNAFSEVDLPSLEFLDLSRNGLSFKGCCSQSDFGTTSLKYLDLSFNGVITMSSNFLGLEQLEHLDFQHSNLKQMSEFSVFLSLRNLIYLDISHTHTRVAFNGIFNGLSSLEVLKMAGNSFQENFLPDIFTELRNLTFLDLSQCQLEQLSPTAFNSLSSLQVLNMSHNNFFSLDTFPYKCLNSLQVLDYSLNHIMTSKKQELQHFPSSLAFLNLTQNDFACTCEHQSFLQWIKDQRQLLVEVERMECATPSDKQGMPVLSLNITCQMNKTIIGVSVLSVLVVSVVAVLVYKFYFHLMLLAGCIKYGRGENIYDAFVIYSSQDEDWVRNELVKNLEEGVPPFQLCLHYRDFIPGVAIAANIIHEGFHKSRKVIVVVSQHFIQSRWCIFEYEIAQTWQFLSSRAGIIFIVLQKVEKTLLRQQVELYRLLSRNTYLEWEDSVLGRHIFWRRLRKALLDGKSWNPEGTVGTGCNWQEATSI
Method in brief: (§2)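 HEK-Blue cells expressing human or mouse TLR4, 2.5 × 10⁴/well in DMEM with 10% FBS, pyruvate, glutamine and antibiotics. Graded doses from 20 mM DMSO stocks, final DMSO 0.05%. Supernatants harvested after 20–24 h; SEAP read by colorimetric substrate at 630 nm. EC50 taken as the concentration giving 50% of maximal activation. LPS 100 ng/mL served as positive control.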

[3] = Cytotoxicity against C57BL/6 mouse primary BMDC assessed as cell viability at 5 uM after 18 hrs by MTT assay relative to control; format: cell-based; conditions: primary BMDC (bone marrow-derived dendritic cells), read-out: Activity
[4] = biological target: T1, Toll-like receptor 4 (Mus musculus); test: Agonist activity at mouse TLR4 expressed in HEK293 blue cells assessed as induction of NF-kappaB activation-mediated SEAP production by measuring AUC after 20 to 24 hrs by colorimetric assay relative to N-cyclohexyl-2-(5-methyl-4-oxo-3-phenyl-4,5-dihydro-3H-pyrimido[5,4-b]indol-2-ylthio)acetamide; format: cell-based
Mus musculus [5] = test: Immunostimulatory activity in wild type C57BL/6 mouse assessed as induction of IP-10 levels in serum at 20 nmol, iv measured at 3 hrs post dose by Luminex beads assay; format: functional, organism-based
Method in brief: (§3)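 Seven- to nine-week-old wild-type C57BL/6 mice (n = 6) injected iv with 20 nmol/animal in 0.1% DMSO in saline. Sera collected 3 h after injection; IL-6, IP-10 and KC quantified by Luminex bead assay, detection limit 2.56 pg/mL. Kruskal–Wallis test with Dunn's post hoc test.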

[6] = biological target: T1, Toll-like receptor 4 (Mus musculus); test: Agonist activity at TLR4 in C57BL/6 mouse primary BMDC assessed as induction of IL-6 release at 5 uM after 18 hrs by ELISA relative to N-cyclohexyl-2-(5-methyl-4-oxo-3-phenyl-4,5-dihydro-3H-pyrimido[5,4-b]indol-2-ylthio)acetamide
Toll-like receptor 4 [7] = biological target: T2, Toll-like receptor 4; test: Agonist activity at human TLR4 expressed in HEK293 blue cells assessed as induction of NF-kappaB activation-mediated SEAP production by measuring AUC after 20 to 24 hrs by colorimetric assay relative to N-cyclohexyl-2-(5-methyl-4-oxo-3-phenyl-4,5-dihydro-3H-pyrimido[5,4-b]indol-2-ylthio)acetamide; format: cell-based
[8] = biological target: T1, Toll-like receptor 4 (Mus musculus); test: Agonist activity at TLR4 in C57BL/6 mouse primary BMDC assessed as induction of CCL5 release at 0.1 to 10 uM after 18 hrs by ELISA; method in brief: as §1
Toll-like receptor 4 [9] = biological target: T2, Toll-like receptor 4; test: Agonist activity at TLR4 in human PBMC assessed as induction of IL-8 release at 0.1 to 10 uM after 18 hrs by ELISA
Method in brief: (§4)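 PBMC isolated from blood-bank buffy coats, 1 × 10⁶/mL, stimulated with graded compound doses for 18 h at 37°C, 5% CO₂. IL-6 and IL-8 in supernatants measured by ELISA. Data are mean ± SEM, representative of three independent experiments. Two-way ANOVA with Dunnett's post hoc test.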

Toll-like receptor 4 [10] = biological target: T2, Toll-like receptor 4; test: Agonist activity at TLR4 in human PBMC assessed as induction of IL-6 release at 0.1 to 10 uM after 18 hrs by ELISA; method in brief: as §4
Toll-like receptor 4 [11] = biological target: T3, Toll-like receptor 4 (Mus musculus, UniProt Q9QUK6); test: Agonist activity at mouse TLR4 expressed in HEK293 blue cells assessed as induction of NF-kappaB activation-mediated SEAP production after 20 to 24 hrs by colorimetric assay; format: cell-based; method in brief: as §2
T3 sequence (Q9QUK6 whole entry): T1 sequence (whole entry)

Mus musculus [12] = test: Immunostimulatory activity in wild type C57BL/6 mouse assessed as induction of keratinocyte chemo-attractant levels in serum at 20 nmol, iv measured at 3 hrs post dose by Luminex beads assay; format: functional, organism-based; method in brief: as §3
HepG2 = test: Cytotoxicity against human HepG2 cells assessed as reduction in cell viability at 5 uM after 18 hrs by MTT assay; format: cell-based; conditions: hepg2, 18 h
Method in brief: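 HepG2 cells, 1 × 10⁴/well, exposed overnight (18 h) to 5 μM compound. MTT 0.5 mg/mL then added for six or more hours, followed by lysis and absorbance reading. Mean ± SEM of representative data from three independent experiments.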

Mus musculus [13] = test: Immunostimulatory activity in wild type C57BL/6 mouse assessed as induction of IL-6 levels in serum at 20 nmol, iv measured at 3 hrs post dose by Luminex beads assay; format: functional, organism-based; method in brief: as §3

Row | Activity [1] | EC50 (Toll-like receptor 4 [2]) [nM] | Activity [4] [%] | Activity [6] [%] | Activity (Toll-like receptor 4 [7]) [%] | Activity [8] | Activity (Toll-like receptor 4 [9]) | Activity (Toll-like receptor 4 [10]) | EC50 (Toll-like receptor 4 [11]) [nM] | SMILES | viability at 18 h, 5 µM [3] [%] | Activity (Mus musculus [5]) | Activity (Mus musculus [12]) | Activity (HepG2) | Activity (Mus musculus [13])
1 | Active | 430 | 223 | 123 | 1560 | Active | Active | Active | 820 | Cn1c2ccc(-c3ccccc3)cc2c2nc(SCC(=O)NC3CCCCC3)n(-c3ccccc3)c(=O)c21 | 93 | Active | Active | Non-Toxic | Active
2 | Active | 8260 |  |  |  | Active | Active | Active | 3170 | Cn1c2ccccc2c2nc(SCC(=O)NC3CCCCC3)n(-c3ccccc3)c(=O)c21 | 97 to 106 | Active | Active | Non-Toxic | Active
3 | Active | 920 | 78 | 137 | 1300 | Active | Active | Active | 2010 | Cn1c2ccc(-c3ccc4ccccc4c3)cc2c2nc(SCC(=O)NC3CCCCC3)n(-c3ccccc3)c(=O)c21 | 84 |  |  | Non-Toxic | 
4 | Active | > 10000 | 44 | 93 | 46 | Active |  |  | 8800 | Cn1c2c(c3nc(SCC(=O)NC4CCCCC4)n(-c4ccccc4)c(=O)c31)CCCCC2 | 95 | Active | Active | Non-Toxic | Active
